Results published in publication PMC8842743 (Journal of Alzheimer's Disease Reports, 2022).

Experiments:
[1] = target: Porcine gastric mucosa pepsin (Sus scrofa, UniProt P00791); test: Pepsin FRET assay; assay type: biochemical; conditions: read-out: Pepsin FRET Assay Absolute IC50; n = 2; value (SD)
[2] = tested on: Aβ1-x, C99, sAβPPβ in PDAPP mice; test: In vivo pharmacodynamics in PDAPP mice; design: species or system mouse; conditions: 3.0 mg/kg oral
Procedure, shortened: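 Young (2–3 months) female PDAPP mice (n = 6–8 per group) got a single oral gavage of vehicle (7% Pharmasolve, 10 mL/kg) or 0.3, 1.0 or 3.0 mg/kg. Hippocampal and cortical Aβ1–x, C99 and sAβPPβ were measured in brain extracts 3 h post-dose. In a time course (3.0 mg/kg, n = 6), hippocampal and CSF Aβ1–x were measured at 3, 6, 9 and 12 h. Statistics: ANOVA, then Tukey post hoc, p < 0.05.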

[3] = Brain homogenate protein binding; assay type: in vitro ADME, mouse; conditions: equilibrium dialysis
Procedure, shortened: (§1)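 Fraction unbound was determined in vitro by equilibrium dialysis of mouse brain homogenate or dog plasma. Unbound concentrations were derived by multiplying the total measured concentrations by this fraction unbound.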

[4] = Plasma and CSF pharmacokinetics in beagle dogs; assay type: in vivo, dog
[5] = Dog plasma protein binding; assay type: in vitro ADME; conditions: equilibrium dialysis of dog plasma
Procedure, shortened: as §1

[6] = Clinical single-dose plasma pharmacokinetics; assay type: in vivo, human; conditions: for Cmax / AUC (0∞) / t1/2 / CLR: geometric mean (CV%); for tmax: median (range)
Procedure, shortened: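 Healthy subjects received single oral doses of placebo or 0.1 mg (n = 3 per group), or 0.4, 1.6, 5, 15 or 45 mg (n = 8 per group). Plasma was sampled immediately pre-dose and up to 120 h post-dose. Reported parameters were Cmax, tmax, terminal t1/2, AUC0–∞, clearance and apparent volume of distribution.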

[7] = Clinical multiple-dose pharmacokinetics; assay type: in vivo, human; conditions: for AUCτ,ss / CLR / t1/2 / tmax: day 14; for AUCτ,ss / CLR / t1/2 / Cmax: geometric mean (CV%); for tmax: median (range); for Cmax: day 14 steady state
Procedure, shortened: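 Healthy subjects took daily oral doses for 14 days. Plasma was sampled up to 24 h after the first dose, before the day-14 dose and up to 120 h after it, plus pre-dose troughs every 2 days to assess steady state. Clearance, apparent volume, tmax and t1/2 were reported. Accumulation ratio = AUCτ,ss divided by first-dose AUCτ, per subject.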

[8] = tested on: CSF Aβ1–40 and Aβ1–42 in healthy subjects; test: Clinical single-dose CSF Aβ pharmacodynamics; assay type: in vivo, human
Procedure, shortened: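 Healthy subjects received single doses of 1.6, 10 or 26 mg or placebo. Serial CSF was drawn through an indwelling subarachnoid lumbar catheter from 4 h pre-dose to 36 h post-dose. For each subject, the time of the lowest observed Aβ1–40 and Aβ1–42 concentration, the change from baseline at nadir and the 24 h time-averaged change from baseline were reported.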

patients with mild AD = conditions: Phase II study; cited from earlier work

Sequence of Porcine gastric mucosa pepsin (P00791 60-385): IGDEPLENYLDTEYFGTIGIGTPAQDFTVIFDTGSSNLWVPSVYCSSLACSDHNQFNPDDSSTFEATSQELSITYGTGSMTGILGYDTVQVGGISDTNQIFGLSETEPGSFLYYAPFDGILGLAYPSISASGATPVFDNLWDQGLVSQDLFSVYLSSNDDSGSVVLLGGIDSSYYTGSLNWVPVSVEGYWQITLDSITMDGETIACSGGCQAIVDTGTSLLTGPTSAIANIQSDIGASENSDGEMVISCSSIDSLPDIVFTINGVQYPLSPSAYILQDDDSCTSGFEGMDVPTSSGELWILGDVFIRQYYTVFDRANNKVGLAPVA

## COc1cnc(C(=O)Nc2ccc(F)c([C@]34CN(c5ncc(F)cn5)C[C@H]3CSC(N)=N4)c2)cn1 [LY3202626]
[1]
  IC50: > 14 µM
[2]; 3 h
  Cortex C99 decrease vs vehicle: 65%
  Cortex sAβPPβ decrease vs vehicle: 34%
[2]; 3 hrs
  CSF Aβ1-X reduction vs vehicle, time course: 75%
[3]
  free fraction in brain homogenate: 0.026
[4]; 1.5 mg/kg oral
  mean CSF AUC (3–9 h): 0.025 µM·h
  mean free plasma AUC (3–9 h): 0.028 µM·h
[4]; 1.5 mg/kg oral, mean±SD
  plasma AUC(0-∞): 10.812 ± 5.195 µM·h
[4]; read-out: maximum plasma concentration (Cmax), 1.5 mg/kg oral, mean±SD
  Cmax: 2990 ± 750 nM
[5]
  dog plasma free fraction: 0.009
[6]; healthy subjects, across dose levels
  Renal clearance: approximately 1 L/h
[6]; healthy subjects, across dose levels except 15 mg
  Apparent oral clearance: approximately 26 L/h
[6]; healthy subjects, single oral doses, plasma
  terminal t1/2: approximately 20 h
[6]; single dose 0.1 mg, n = 3
  Cmax: 0.169 (50) ng/mL
[6]; single dose 0.1 mg
  tmax: 3.08 (3.00–6.00) h
[6]; single dose 0.4 mg, n = 8
  Cmax: 0.486 (81) ng/mL
[6]; single dose 0.4 mg
  tmax: 3.55 (3.00–8.00) h
[6]; single dose 1.6 mg, n = 8
  Cmax: 2.89 (70) ng/mL
[6]; single dose 1.6 mg
  AUC (0∞): 60.6 (49) ng·h/mL
  t1/2: 23.0 (21) h
  tmax: 3.00 (3.00–4.00) h
[6]; single dose 5 mg, n = 8
  Cmax: 7.91 (56) ng/mL
[6]; single dose 5 mg
  AUC (0∞): 197 (38) ng·h/mL
  CLR: 1.09 (64) L/h
  t1/2: 19.8 (42) h
  tmax: 4.03 (2.90–24.12) h
[6]; single dose 15 mg, n = 8
  Cmax: 21.3 (77) ng/mL
[6]; single dose 15 mg
  AUC (0∞): 393 (84) ng·h/mL
  CLR: 0.829 (37) L/h
  t1/2: 19.5 (25) h
  tmax: 3.01 (1.98–4.00) h
[6]; single dose 45 mg, n = 8
  Cmax: 92.5 (47) ng/mL
[6]; single dose 45 mg
  AUC (0∞): 1680 (34) ng·h/mL
  CLR: 1.03 (53) L/h
  t1/2: 21.5 (19) h
  tmax: 2.54 (2.00–4.07) h
[7]; multiple dose 1 mg
  AUCτ,ss: 38.6 (25) ng·h/mL
  CLR: 1.61 (46) L/h
  t1/2: 33.1 (38) h
  tmax: 4.04 (3.98–4.23) h
[7]; multiple dose 1 mg, n = 8
  Cmax: 2.57 (25) ng/mL
[7]; multiple dose 6 mg
  AUCτ,ss: 151 (54) ng·h/mL
  CLR: 1.09 (86) L/h
  t1/2: 38.1 (29) h
  tmax: 3.87 (1.95–4.00) h
[7]; multiple dose 6 mg, n = 9
  Cmax: 11.2 (71) ng/mL
[7]; multiple dose 26 mg
  AUCτ,ss: 1020 (50) ng·h/mL
  CLR: 1.29 (39) L/h
  t1/2: 46.3 (25) h
  tmax: 4.03 (2.00–5.78) h
[7]; multiple dose 26 mg, n = 9
  Cmax: 72.8 (61) ng/mL
[8]; single dose 1.6 mg
  CSF Aβ1–42 mean reduction from baseline at nadir: –33.4%
  time of mean nadir of CSF Aβ1–42: approximately 10 h
[8]; single dose 26 mg
  CSF Aβ1–42 mean reduction from baseline at nadir: –71.6%
  time of mean nadir of CSF Aβ1–42: approximately 28 h
Patients with mild AD
  hepatotoxicity: no evidence of hepatotoxicity
